Activity calls are given as the source filed them. The calls are words filed in the database; no cut-off is given here. Where a SMILES comes first, the peptide text is derived from it. The star is where a group is joined. Cbz = O=C(OCc1ccccc1)*; CH2F = FC*
Legend:
Jurkat [1] = assay: Induction of apoptosis in human Jurkat cells assessed as hypodyploid cells at 50 nM after 48 hrs by annexin-V FITC/7-ADD staining-based flow cytometric analysis in presence of 50 uM Z-VAD-fmk pan-caspase inhibitor; format: functional
Paracentrotus lividus [2] = assay: Antimitotic activity against Paracentrotus lividus embryo assessed as embryo spinning treated 10 to 25 mins post fertilization followed by 45 to 60 mins before the first mitotic cycle completion by sea urchin embryo assay; format: functional
Paracentrotus lividus [3] = assay: Antimitotic activity against Paracentrotus lividus embryo assessed as cleavage alteration treated 10 to 25 mins post fertilization followed by 45 to 60 mins before the first mitotic cycle completion by sea urchin embryo assay; format: functional
Paracentrotus lividus [4] = assay: Antimitotic activity against Paracentrotus lividus embryo assessed as cleavage arrest treated 10 to 25 mins post fertilization followed by 45 to 60 mins before the first mitotic cycle completion by sea urchin embryo assay; format: functional
A549 [5] = assay: Inhibition of microtubule polymerization in human A549 cells assessed as total disruption of interphase microtubule network at 0.1 uM after 8 hrs by immunofluorescence microscopy; format: cell-based
How it was run: (§1)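 A549 cells incubated 8 h with compound at 0.1, 0.5, 1 and 5 μM; DMSO vehicle as negative control. Microtubules labelled by indirect immunofluorescence and examined by fluorescence microscopy. Value is the concentration giving total interphase microtubule disassembly, from three independent experiments.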

A549 [6] = assay: Cytotoxicity against human A549 cells assessed as cell viability after 24 hrs by MTT assay; format: functional, cell-based; conditions: A549, 24 h
How it was run: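 A549 human lung carcinoma cells; growth inhibition measured by MTT assay. IC50 derived from dose-response curves, mean ± SD of three independent experiments.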

A549 [7] = assay: Inhibition of microtubule polymerization in human A549 cells assessed as total disruption of interphase microtubule network at 0.5 uM after 8 hrs by immunofluorescence microscopy; format: cell-based; how it was run: as §1
A549 [8] = assay: Inhibition of microtubule polymerization in human A549 cells assessed as total disruption of interphase microtubule network at 5 uM after 8 hrs by immunofluorescence microscopy; format: cell-based; how it was run: as §1
Paracentrotus lividus [9] = assay: Toxicity against Paracentrotus lividus embryo post hatching; format: organism-based; conditions: in vivo
A549 [10] = assay: Inhibition of microtubule polymerization in human A549 cells assessed as total disruption of interphase microtubule network at 1 uM after 8 hrs by immunofluorescence microscopy; format: cell-based; how it was run: as §1
Jurkat [11] = assay: Cell cycle arrest in human Jurkat cells assessed as accumulation of cells in G2/M phase at 20 nM after 24 hrs by propidium iodide staining-based flow cytometry; format: functional
How it was run: (§2)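 Jurkat cells treated for 24 h, then stained with propidium iodide. DNA content analysed by flow cytometry for cell-cycle distribution.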

Jurkat [12] = assay: Induction of apoptosis in human Jurkat cells assessed as reduction in procaspase-8 levels at 50 nM after 48 hrs by Western blotting; format: functional, cell-based
How it was run: (§3)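 Jurkat cells treated at 50 nM for 24 or 48 h; untreated control, etoposide 2 μM 24 h as comparator. Total lysates prepared in SDS-Laemmli buffer and immunoblotted with monoclonal anti-caspase-9, anti-caspase-2 and anti-procaspase-8 antibodies. β-Actin served as loading control.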

Jurkat [13] = assay: Induction of apoptosis in human Jurkat cells assessed as procaspase-2 cleavage at 50 nM after 48 hrs by Western blotting; format: functional, cell-based; how it was run: as §3
Jurkat [14] = assay: Cytotoxicity against human Jurkat cells assessed as cell viability after 48 hrs by trypan blue exclusion assay; format: functional, cell-based
How it was run: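 Jurkat T-leukemia cells; proliferation inhibition measured by trypan blue assay, giving IC50.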

Jurkat [15] = assay: Induction of apoptosis in human Jurkat cells assessed as hypodyploid cells at 50 nM after 48 hrs by annexin-V FITC/7-ADD staining-based flow cytometric analysis (reference value: 12.2%); format: functional
Jurkat [16] = assay: Induction of apoptosis in human Jurkat cells assessed as procaspase-9 cleavage at 50 nM after 48 hrs by Western blotting; format: functional, cell-based; how it was run: as §3
Jurkat [17] = assay: Induction of apoptosis in human Jurkat cells assessed as PARP cleavage at 50 nM after 48 hrs by annexin-V FITC/7-ADD staining-based flow cytometric analysis (reference value: 6.5%); format: functional
Jurkat [18] = assay: Induction of apoptosis in human Jurkat cells assessed as procaspase-9 cleavage at 50 nM after 24 hrs by Western blotting; format: functional, cell-based; how it was run: as §3
Jurkat [19] = assay: Induction of apoptosis in human Jurkat cells assessed as cells with active form of caspase-3 at 50 nM after 48 hrs by annexin-V FITC/7-ADD staining-based flow cytometric analysis (reference value: 7.1%); format: functional
Jurkat [20] = assay: Induction of apoptosis in human Jurkat cells assessed as procaspase-2 cleavage at 50 nM after 24 hrs by Western blotting; format: functional, cell-based; how it was run: as §3
P388 = assay: Cytotoxicity against mouse P388 cells assessed as cell viability after 48 hrs by trypan blue exclusion assay; format: functional, cell-based; conditions: P388, 48 h
A549 [21] = assay: Cell cycle arrest in human A549 cells at 50 uM after 24 hrs using propidium iodide staining by flow cytometry; format: functional, cell-based
A549 [22] = assay: Inhibition of microtubule polymerization in human A549 cells assessed as total disruption of interphase microtubule network at > 5 uM after 8 hrs by immunofluorescence microscopy; format: cell-based
Paracentrotus lividus [23] = assay: Antimitotic activity against Paracentrotus lividus embryo assessed as abnormal gastrula formation at 10 to 20 uM by microscopic analysis; format: functional, organism-based
How it was run: (§4)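 P. lividus hatched blastulae exposed to compound; larval (pluteus) malformations, gastrulation and morphogenesis abnormalities, and developmental abnormalities/embryo death scored microscopically, the latter after 2.5 h of treatment.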

Paracentrotus lividus [24] = assay: Toxicity against Paracentrotus lividus embryo at 40 to 68 uM after 2.5 hrs; format: organism-based; conditions: in vivo; how it was run: as §4
Paracentrotus lividus [25] = assay: Antimitotic activity against Paracentrotus lividus embryo assessed as larval malformation at 4 to 5 uM post hatching by microscopic analysis; format: functional, organism-based; how it was run: as §4
Jurkat [26] = assay: Induction of apoptosis in human Jurkat cells assessed as reduction in procaspase-8 levels at 2 uM after 24 hrs by Western blotting; format: functional, cell-based
How it was run: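 Jurkat cells treated 24 h; total lysates prepared in SDS–Laemmli sample buffer and immunoblotted with anti-procaspase-8 monoclonal antibody; β-actin as loading control.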

Paracentrotus lividus [27] = assay: Induction of apoptosis in Paracentrotus lividus embryo assessed as developmental abnormalities at 40 to 68 uM after 2.5 hrs; format: functional, organism-based; how it was run: as §4
Jurkat [28] = assay: Cell cycle arrest in human Jurkat cells assessed as accumulation of cells in G0/G1 phase at 2 uM after 24 hrs by propidium iodide staining-based flow cytometry; format: functional
How it was run: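 Jurkat cells treated 24 h; DNA content after propidium iodide staining measured by flow cytometry for cell cycle distribution.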

A549 [29] = assay: Cell cycle arrest in human A549 cells assessed as accumulation of cells in G2/M phase after 24 hrs by propidium iodide staining-based flow cytometry; format: functional; conditions: A549, 24 h
Jurkat [30] = assay: Cell cycle arrest in human Jurkat cells assessed as accumulation of cells in G2/M phase at 25 nM after 24 hrs by propidium iodide staining-based flow cytometry; format: functional; how it was run: as §2

| SMILES | EC (Paracentrotus lividus [2]) [nM] | EC (Paracentrotus lividus [3]) [nM] | EC (Paracentrotus lividus [4]) [nM] | inhibition (A549 [5]) | IC50 (A549 [6]) [nM] | inhibition (A549 [7]) | inhibition (A549 [8]) | inhibition (A549 [10]) | Activity (Jurkat [12]) | Activity (Jurkat [13]) | IC50 (Jurkat [14]) [nM] | Activity (Jurkat [15]) [%] | Activity (Jurkat [16]) | Activity (Jurkat [17]) [%] | Activity (Jurkat [18]) | Activity (Jurkat [19]) [%] | Activity (Jurkat [20]) | further results |
| --- | --- | --- | --- | --- | --- | --- | --- | --- | --- | --- | --- | --- | --- | --- | --- | --- | --- | --- |
| COC(=O)C[C@H](NC(=O)[C@H](C)NC(=O)[C@@H](NC(=O)OCc1ccccc1)C(C)C)C(=O)CF (Cbz-Val-Ala-Asp(OMe)-CH2F) | – | – | – | – | – | – | – | – | – | – | – | – | – | – | – | – | – | Activity (Jurkat [1]): 28.4% |
| COc1cc(C2C3=C(COC3=O)Nc3cc4c(cc32)CCCC4)cc(OC)c1OC (stereo not drawn) | 100 | 50 | 200 | Active | 56.5 | Active | Active | Active | – | – | – | – | – | – | – | – | – | Activity (Paracentrotus lividus [9]): Toxic |
| COc1ccc2c(c1)NC1=C(C(=O)OC1)C2c1cc(OC)c2c(c1)OCO2 (stereo not drawn) | 50 | 0.5 | 5 | Active | 15.1 | Active | Active | Active | inactive | Active | 17.5 | 54.9 | Active | 38.3 | Active | 27.8 | Active | Activity (Jurkat [11]): Active |
| COc1cc(-c2c3c(nc4cc5c(cc24)OCO5)COC3=O)cc(OC)c1OC | >4000 | >4000 | >4000 | – | 11900 | – | – | – | – | – | – | – | – | – | – | – | – | IC50 (P388): > 253000 nM; Activity (A549 [21]): inactive; inhibition (A549 [22]): Active |
| COc1cc([C@@H]2c3cc4c(cc3[C@@H](O[C@@H]3O[C@@H]5CO[C@@H](C)O[C@H]5[C@H](O)[C@H]3O)[C@H]3COC(=O)[C@H]23)OCO4)cc(OC)c1O [ETOPOSIDE] | >68000 | 2000 | >68000 | – | – | – | – | – | – | – | – | – | – | – | – | – | – | Activity (Paracentrotus lividus [23]): Active; Activity (Paracentrotus lividus [24]): Toxic; Activity (Paracentrotus lividus [25]): Active; Activity (Jurkat [26]): Active; Activity (Paracentrotus lividus [27]): Active; Activity (Jurkat [28]): Active |
| COc1cc([C@@H]2c3cc4c(cc3[C@H](O)[C@H]3COC(=O)[C@H]23)OCO4)cc(OC)c1OC [PODOFILOX] | 500 | 20 | 50 | Active | 7.47 | Active | Active | Active | inactive | Active | 25 | 55.6 | Active | 40.7 | Active | 28 | Active | EC50 (A549 [29]): 16.5 nM; Activity (Jurkat [30]): Active |

Source: ChEMBL document CHEMBL1914380, “Polyalkoxybenzenes from plants. 5. Parsley seed extract in synthesis of azapodophyllotoxins featuring strong tubulin destabilizing activity in the sea urchin embryo and cell culture assays” (J Med Chem, 2011)
